A short description of series [1]: Ratio of IC50 for CHO cells to IC50 for Plasmodium falciparum. The class given is functional.
Series [2] in a line: Toxicity in CHO cells. The class given is cell-based, Cricetulus griseus. Conditions: Chinese hamster (Cricetulus griseus), CHO cells. The method in brief:
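CHO cells grown to 50% confluency in RPMI-1640 with 10% fetal calf serum, 25 mM Hepes and gentamicin. Serial dilutions made from a 10 mg/mL DMSO stock; DMSO-only controls. After 48 h, MTT (10 mg/mL in medium) added for 1 h, then DMSO added and absorbance read at 650 nm. IC50 by non-linear regression of dose–response; mean ± SE of four determinations.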

A further series relates to Plasmodium falciparum. The experiment in a line: Antimalarial activity against Plasmodium falciparum in LDH reporter assay. The class given is functional, organism-based. Conditions: Plasmodium falciparum. The gist of the method:
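P. falciparum line ItG cultured in O+ human erythrocytes in RPMI-1640 with 10% human serum and 50 μM hypoxanthine. Twofold serial dilutions from 10 mg/mL DMSO stock, 2% hematocrit, 2% parasitemia. Incubated 72 h at 37 °C under 95% N2/3% CO2/2% O2. Parasite LDH assay read at 650 nm after 1 h. IC50 by non-linear regression, mean ± SE of four determinations.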
Background: Reporter assays use an easily measured gene product as a stand-in for the process of interest.

Structures are written as SMILES.

For orientation: IC50 means the concentration that inhibits the measured activity by half. As to `[Cl-].c1ccc(-n2nc(-c3cccc4ccccc34)n[n+]2-c2ccccc2)cc1`, in series [1], the “Ratio IC50” value was 6.9. The IC50 came out at 2.4 µM in series [2] and 0.35 µM in the series with Plasmodium falciparum.
`COc1ccc(-n2nc(-c3ccccc3)n[n+]2-c2ccccc2)cc1.[Cl-]`: the “Ratio IC50” value in series [1] came to 8.1. Besides, the IC50 was determined as 6.5 µM in series [2] and 0.8 µM with Plasmodium falciparum.
`[Cl-].c1ccc(COc2ccc(-n3nc(-c4ccc(-c5ccccc5)cc4)n[n+]3-c3ccccc3)cc2)cc1`: the “Ratio IC50” value in series [1] came out at 6.5. For the same compound, the IC50 in series [2] was found to be 1.7 µM; in the series with Plasmodium falciparum, 0.261 µM.
`[Cl-].[Cl-].c1ccc(-c2nn(-c3ccccc3)[n+](-c3ccc(-c4ccc(-[n+]5nc(-c6ccccc6)nn5-c5ccccc5)cc4)cc3)n2)cc1` [NEOTETRAZOLIUM CHLORIDE]: in series [1], the “Ratio IC50” value came out at 31.4. Moreover, the IC50 in series [2] is 11 µM; in the series with Plasmodium falciparum, 0.35 µM.
As to `Fc1ccc(-[n+]2nc(-c3ccc(-c4ccccc4)cc3)nn2-c2ccccc2)cc1.[Cl-]`, the “Ratio IC50” value in series [1] came to 5.1. Further, the figures for the IC50 (in series [2]; in the series on Plasmodium falciparum) were 4.1 µM and 0.81 µM, respectively.
Take `COc1ccc(-n2nc(-c3ccc(-c4ccccc4)cc3)n[n+]2-c2ccc(Cl)cc2)cc1.[Cl-]`: the “Ratio IC50” value in series [1] was 30. Besides, the values for the IC50 (in series [2]; with Plasmodium falciparum) were 12 µM and 0.4 µM, respectively.
In the case of `[Cl-].c1ccc(-c2nn(-c3ccccc3)[n+](-c3ccccc3)n2)cc1` [TETRAZOLIUM RED], in series [1], the “Ratio IC50” value is given as 236.7. The IC50 in series [2] turned out to be 71 µM; in the series on Plasmodium falciparum it was 0.3 µM.
`COc1cc(-c2nn(-c3ccccc3)[n+](-c3cccc(F)c3)n2)ccc1OCc1ccccc1.[Cl-]`: the “Ratio IC50” value in series [1] stood at 2. For the same compound, the IC50 was found to be 6.5 µM in series [2] and 3.2 µM with Plasmodium falciparum.
`Fc1ccc(-[n+]2nc(-c3ccccc3)nn2-c2ccccc2)cc1.[Cl-]`: in series [1], the “Ratio IC50” value was found to be 41.9. Also, the IC50 in series [2] amounted to 39 µM; with Plasmodium falciparum, 0.93 µM.
Taken in the same sequence, the figures for `Clc1cccc(-[n+]2nc(-c3ccccc3)nn2-c2ccccc2)c1.[Cl-]` were 7.5, 6.3 µM and 0.84 µM.
Consider `COc1ccc(-[n+]2nc(-c3ccc(-c4ccccc4)cc3)nn2-c2ccccc2)cc1.[Cl-]`, for which the “Ratio IC50” value in series [1] is listed as 44.2. Further, the figures for the IC50 (in series [2]; with Plasmodium falciparum) were 19 µM and 0.43 µM, respectively.
Taken in the same sequence, the figures for `O=[N+]([O-])c1ccc(-[n+]2nc(-c3ccc(Br)cc3)nn2-c2ccccc2)cc1.[Cl-]` were 0.7, 7 µM and 10 µM.
The like results for `O=[N+]([O-])c1ccc(-c2nn(-c3ccccc3)[n+](-c3ccccc3)n2)cc1.[Cl-]` were, in that order, 2.2, 31 µM and 14 µM.
On to `Fc1ccc(-[n+]2nc(-c3ccc(OCc4ccccc4)cc3)nn2-c2ccccc2)cc1.[Cl-]`, for which the “Ratio IC50” value in series [1] was found to be 34. Moreover, the IC50 in series [2] was determined as 16 µM; with Plasmodium falciparum, 0.47 µM.
`Fc1ccc(-[n+]2nc(-c3cccc4ccccc34)nn2-c2ccccc2)cc1.[Cl-]`: the “Ratio IC50” value in series [1] is recorded as 38.6. The IC50 in series [2] turned out to be 32 µM; in the series with Plasmodium falciparum, 0.83 µM.
Consider `[Cl-].c1ccc(COc2ccc(-c3nn(-c4ccc(OCc5ccccc5)cc4)[n+](-c4ccccc4)n3)cc2)cc1`, for which, in series [1], the “Ratio IC50” value is 4.2. The results for the 50% inhibitory concentration (IC50) (in series [2]; in the series with Plasmodium falciparum) were 0.96 µM and 0.23 µM, respectively.
With `Fc1ccccc1-[n+]1nc(-c2ccc(-c3ccccc3)cc2)nn1-c1ccccc1.[Cl-]`, in series [1], the “Ratio IC50” value was found to be 22.2. The IC50 in series [2] is 8 µM; with Plasmodium falciparum, 0.36 µM.
`COc1cc(-c2nn(-c3ccccc3)[n+](-c3ccccc3F)n2)ccc1OCc1ccccc1.[Cl-]`: the “Ratio IC50” value in series [1] is 1.2. Further, the IC50 in series [2] came to 2.7 µM; with Plasmodium falciparum it was 2.2 µM.
`[Cl-].c1ccc(COc2ccc(-n3nc(-c4ccccc4)n[n+]3-c3ccccc3)cc2)cc1`: the “Ratio IC50” value in series [1] stood at 185. Also, the IC50 worked out at 37 µM in series [2] and 0.2 µM in the series with Plasmodium falciparum.
Regarding `COc1ccc(-c2nn(-c3ccccc3)[n+](-c3ccc([N+](=O)[O-])cc3)n2)cc1.[Cl-]`, the “Ratio IC50” value in series [1] is reported as 1.6. The results for the IC50 (in series [2]; in the series on Plasmodium falciparum) were 6 µM and 3.7 µM, respectively.
Taken in the same sequence, the figures for `CC(C)c1nn(-c2ccccc2)[n+](-c2ccccc2)n1.[Br-]` were 3.7, 377 µM and 102 µM.
Taken in the same sequence, the figures for `Clc1ccc(-[n+]2nc(-c3ccc(-c4ccccc4)cc3)nn2-c2ccccc2)cc1.[Cl-]` were 39, 16 µM and 0.41 µM.
For `COc1cc(-c2ccc(-n3nc(-c4ccc([N+](=O)[O-])cc4)n[n+]3-c3ccc([N+](=O)[O-])cc3)c(OC)c2)ccc1-n1nc(-c2ccc([N+](=O)[O-])cc2)n[n+]1-c1ccc([N+](=O)[O-])cc1`, inhibition in series [2] was half-maximal at 1.3 µM (IC50).
As to `Clc1cccc(-n2nc(-c3ccccc3)n[n+]2-c2cccc(Cl)c2)c1.[Cl-]`, the “Ratio IC50” value in series [1] was determined as 72. Also, the IC50 was 36 µM in series [2] and 0.5 µM in the series with Plasmodium falciparum.
For `Clc1cccc(-[n+]2nc(-c3ccc(-c4ccccc4)cc3)nn2-c2ccccc2)c1.[Cl-]`, in series [1], the “Ratio IC50” value amounted to 87. Besides, the figures for the IC50 (in series [2]; in the series with Plasmodium falciparum) were 10 µM and 0.115 µM, respectively.
`Fc1ccccc1-[n+]1nc(-c2ccc(OCc3ccccc3)cc2)nn1-c1ccccc1.[Cl-]`: the “Ratio IC50” value in series [1] was found to be 57.1. For the same compound, the results for the IC50 (in series [2]; in the series with Plasmodium falciparum) were 8 µM and 0.14 µM, respectively.
Take `COc1cc(-c2nn(-c3ccccc3)[n+](-c3cccc(Cl)c3)n2)ccc1OCc1ccccc1.[Cl-]`: the “Ratio IC50” value in series [1] is on record as 11.6. In addition, the 50% inhibitory concentration (IC50) in series [2] was 8 µM; in the series with Plasmodium falciparum, 0.69 µM.
The like results for `Clc1cccc(-c2nn(-c3ccc(OCc4ccccc4)cc3)[n+](-c3ccccc3)n2)c1.[Cl-]` were, in that order, 92.7, 38 µM and 0.41 µM.
Turning to `Clc1ccc(-[n+]2nc(-c3ccccc3)nn2-c2ccccc2)cc1.[Cl-]`, the “Ratio IC50” value in series [1] is given as 61.9. Moreover, the concentration for half-maximal inhibition (IC50) in series [2] turned out to be 39 µM; with Plasmodium falciparum it was 0.63 µM.
With `[Cl-].c1ccc(COc2ccc(-c3nn(-c4ccccc4)[n+](-c4ccccc4)n3)cc2)cc1`, the “Ratio IC50” value in series [1] stood at 40.8. Besides, the IC50 was determined as 4.2 µM in series [2] and 0.103 µM with Plasmodium falciparum.
Turning to `Fc1ccccc1-[n+]1nc(-c2ccccc2)nn1-c1ccccc1.[Cl-]`, the “Ratio IC50” value in series [1] was 112.8. In addition, the values for the IC50 (in series [2]; in the series with Plasmodium falciparum) were 44 µM and 0.39 µM, respectively.
As to `COc1cc(-c2nn(-c3ccccc3)[n+](-c3ccccc3)n2)ccc1OCc1ccccc1.[Cl-]`, the “Ratio IC50” value in series [1] stood at 18.1. For the same compound, the IC50 in series [2] is 4.7 µM; in the series with Plasmodium falciparum it was 0.26 µM.
For the compound `Clc1cccc(-[n+]2nc(-c3ccccc3)nn2-c2ccc(OCc3ccccc3)cc2)c1.[Cl-]`, the “Ratio IC50” value in series [1] turned out to be 140. For the same compound, the IC50 came out at 14 µM in series [2] and 0.1 µM in the series with Plasmodium falciparum.
Regarding `[Cl-].c1ccc(-c2ccc(-n3nc(-c4cccc5ccccc45)n[n+]3-c3ccccc3)cc2)cc1`, the “Ratio IC50” value in series [1] turned out to be 3.1. Further, the IC50 in series [2] is 9 µM; with Plasmodium falciparum, 2.9 µM.
Turning to `O=[N+]([O-])c1ccc(-[n+]2nc(-c3ccc(OCc4ccccc4)cc3)nn2-c2ccccc2)cc1.[Cl-]`, the “Ratio IC50” value in series [1] was 0.5. For the same compound, the IC50 in series [2] was determined as 4.4 µM; in the series with Plasmodium falciparum, 9 µM.
With `Clc1cccc(-c2nn(-c3ccccc3)[n+](-c3ccccc3)n2)c1.[Cl-]`, the “Ratio IC50” value in series [1] is recorded as 93.5. Further, the IC50 in series [2] was 43 µM; in the series with Plasmodium falciparum, 0.46 µM.
Consider `Clc1cccc(-n2nc(-c3ccc(OCc4ccccc4)cc3)n[n+]2-c2cccc(Cl)c2)c1.[Cl-]`, for which the “Ratio IC50” value in series [1] came out at 16.2. Moreover, the IC50 in series [2] amounted to 21 µM; in the series with Plasmodium falciparum, 1.3 µM.
Take `COc1ccc(-n2nc(-c3ccc(OCc4ccccc4)cc3)n[n+]2-c2ccccc2)cc1.[Cl-]`: the “Ratio IC50” value in series [1] was 28.1. Moreover, the IC50 was 9 µM in series [2] and 0.32 µM in the series on Plasmodium falciparum.
For `Brc1cccc(-[n+]2nc(-c3ccccc3)nn2-c2ccccc2)c1.[Cl-]`, the “Ratio IC50” value in series [1] is given as 10.7. For the same compound, the IC50 in series [2] was 6.4 µM; with Plasmodium falciparum, 0.6 µM.
`COc1cc(-c2nn(-c3ccccc3)[n+](-c3ccc([N+](=O)[O-])cc3)n2)cc(OC)c1OC(C)=O.[Cl-]`: in series [1], the “Ratio IC50” value stood at 2.6. In addition, the IC50 in series [2] was found to be 19 µM; in the series with Plasmodium falciparum, 7.3 µM.
The like results for `[Cl-].c1ccc(-c2nn(-c3ccccc3)[n+](-c3cccc4ccccc34)n2)cc1` [TETRAZOLIUM VIOLET] were, in that order, 100, 15 µM and 0.15 µM.
On to `[Cl-].c1ccc(-c2ccc(-c3nn(-c4ccccc4)[n+](-c4ccccc4)n3)cc2)cc1`, for which, in series [1], the “Ratio IC50” value stood at 30.4. The IC50 came to 7 µM in series [2] and 0.23 µM in the series on Plasmodium falciparum.
`Fc1cccc(-[n+]2nc(-c3ccc(-c4ccccc4)cc3)nn2-c2ccccc2)c1.[Cl-]`: in series [1], the “Ratio IC50” value is recorded as 18.8. In addition, the IC50 in series [2] came out at 4.9 µM; in the series with Plasmodium falciparum, 0.26 µM.
As for `COc1ccc(-n2nc(-c3ccc(OCc4ccccc4)cc3)n[n+]2-c2cccc(Cl)c2)cc1.[Cl-]`, the “Ratio IC50” value in series [1] is 55.2. In addition, the IC50 in series [2] was 16 µM; in the series with Plasmodium falciparum, 0.29 µM.
With `COc1cc(-c2ccc(-n3nc(-c4ccccc4)n[n+]3-c3ccccc3)c(OC)c2)ccc1-n1nc(-c2ccccc2)n[n+]1-c1ccccc1` [TETRAZOLIUM BLUE CHLORIDE], the results for the IC50 (in series [2]; in the series with Plasmodium falciparum) were above 100 µM and 3.8 µM, respectively.
